In article PMC8428381 (Journal of Virology, 2021):
Structures can show the parent of a compound that is named as a salt.

Legend:
SARS-CoV-2 = settings: by acting against TMPRSS2; cited from earlier work
uPA = uPA (Homo sapiens, UniProt P00749, C299A/N322Q); test: Chromogenic enzyme inhibition assay, uPA serine protease domain; format: biochemical
Procedure, shortened: (§1)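 Serine protease domains (uPA, matriptase) expressed in Pichia pastoris X-33. 2 nM enzyme preincubated 15 min at 37°C with varied test compound in 0.01 M HEPES, 0.15 M NaCl, pH 7.4, 0.1% BSA. Substrate at about Km: S-2444 for uPA, S-2288 for matriptase. Initial rates read at 405 nm; IC50 from a sigmoidal nonlinear fit.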

plasma kallikrein (PK) = plasma kallikrein (PK) (Homo sapiens, UniProt P03952); test: Chromogenic enzyme inhibition assay, plasma kallikrein; format: biochemical
murine uPA (muPA) = murine uPA (muPA) (Mus musculus, UniProt P06869); test: Chromogenic enzyme inhibition assay, murine uPA serine protease domain; format: biochemical
Procedure, shortened: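 Mouse uPA serine protease domain, expressed as E. coli BL21(DE3) inclusion bodies, then refolded and purified. 2 nM enzyme preincubated 15 min at 37°C with varied test compound in 0.01 M HEPES, 0.15 M NaCl, pH 7.4, 0.1% BSA. S-2444 then added at about Km. Initial velocities read at 405 nm; IC50 from a sigmoidal nonlinear regression.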

matriptase = biological target: T1, matriptase (Homo sapiens, UniProt Q9Y5Y6); test: Chromogenic enzyme inhibition assay, matriptase; format: biochemical
T1 sequence (Q9Y5Y6 615-854 limits assumed): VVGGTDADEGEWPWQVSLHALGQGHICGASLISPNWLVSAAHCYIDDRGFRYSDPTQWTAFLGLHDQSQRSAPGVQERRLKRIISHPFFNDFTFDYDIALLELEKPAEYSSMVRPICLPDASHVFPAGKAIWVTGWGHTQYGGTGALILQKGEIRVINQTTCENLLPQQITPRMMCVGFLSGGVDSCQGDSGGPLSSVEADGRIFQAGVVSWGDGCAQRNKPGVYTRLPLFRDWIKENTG
Procedure, shortened: as §1

factor XIa (FXIa) = factor XIa (FXIa) (Homo sapiens, UniProt P03951); test: Chromogenic enzyme inhibition assay, factor XIa; format: biochemical
Procedure, shortened: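 Recombinant FXIa serine protease domain expressed in Pichia pastoris X-33. 2 nM enzyme preincubated 15 min at 37°C with a range of test compound concentrations in 0.01 M HEPES, 0.15 M NaCl, pH 7.4, 0.1% BSA. Chromogenic substrate was then added at about its Km. Initial velocities were read at 405 nm, and IC50 came from a sigmoidal nonlinear fit.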

Sequence of plasma kallikrein (PK) (P03952 391-626 limits assumed): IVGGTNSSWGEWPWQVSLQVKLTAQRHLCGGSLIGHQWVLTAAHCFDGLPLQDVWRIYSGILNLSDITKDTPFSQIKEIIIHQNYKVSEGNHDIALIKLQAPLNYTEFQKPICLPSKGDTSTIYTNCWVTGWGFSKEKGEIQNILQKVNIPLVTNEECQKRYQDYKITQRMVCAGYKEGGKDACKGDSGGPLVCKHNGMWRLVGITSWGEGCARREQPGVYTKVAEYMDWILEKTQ
Sequence of factor XIa (FXIa) (P03951 388-623 limits assumed): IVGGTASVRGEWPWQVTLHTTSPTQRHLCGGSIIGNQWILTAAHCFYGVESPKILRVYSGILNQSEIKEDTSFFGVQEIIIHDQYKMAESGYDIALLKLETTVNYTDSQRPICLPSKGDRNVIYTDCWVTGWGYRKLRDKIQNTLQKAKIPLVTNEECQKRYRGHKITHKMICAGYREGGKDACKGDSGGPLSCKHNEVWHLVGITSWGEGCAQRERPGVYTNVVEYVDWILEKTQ
Sequence of murine uPA (muPA) (P06869 180-426 limits assumed): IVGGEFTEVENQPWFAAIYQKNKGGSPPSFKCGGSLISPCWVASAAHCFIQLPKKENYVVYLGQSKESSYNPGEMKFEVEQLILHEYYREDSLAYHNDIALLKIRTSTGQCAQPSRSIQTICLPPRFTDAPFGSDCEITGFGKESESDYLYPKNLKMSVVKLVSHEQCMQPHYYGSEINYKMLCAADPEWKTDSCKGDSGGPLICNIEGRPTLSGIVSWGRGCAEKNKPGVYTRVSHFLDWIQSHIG

CN(C)C(=O)COC(=O)Cc1ccc(OC(=O)c2ccc(NC(=N)N)cc2)cc1 [camostat, camostat mesylate]
SARS-CoV-2 infection of human lung cells (SARS-CoV-2): inhibits SARS-CoV-2 infection of human lung cells
IC50 (uPA): 0.0864 ± 0.0094 µM
IC50 (plasma kallikrein (PK)): 0.0104 ± 0.0027 µM
IC50 (murine uPA (muPA)): 0.1 ± 0.0419 µM
IC50 (matriptase): 0.0211 ± 0.0035 µM
IC50 (factor XIa (FXIa)): 0.0441 ± 0.0011 µM
